Experimental data: ChEMBL document CHEMBL1649261, “Pharmacodynamic profile of tigecycline against methicillin-resistant Staphylococcus aureus in an experimental pneumonia model” (Antimicrob Agents Chemother, 2009)

Tests used:
[1] = Protein binding in Staphylococcus aureus-infected BALB/c mouse serum at 12.5 mg/kg, sc administered as single dose; assay type: ADME, organism-based; set-up: dose 12.5 mg/kg, route subcutaneous; details: read-out: PB (converted)
In short: (§1)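 Ultrafiltration was run in triplicate with 30,000-MW cutoff devices. Drug was diluted into fresh mouse serum to final 1.5, 3, 6 and 15 μg/ml, held at 37°C for 10 min with shaking, and centrifuged at 1,000 × g for 45 min at 10°C. Binding was calculated as (S − SUF)/S × 100 for each concentration, each matched to a dose by its peak serum level.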

[2] = Protein binding in Staphylococcus aureus-infected BALB/c mouse serum at 25 mg/kg, sc administered as single dose; assay type: ADME, organism-based; set-up: dose 25 mg/kg, route subcutaneous; details: read-out: PB (converted); in short: as §1
[3] = Protein binding in Staphylococcus aureus-infected BALB/c mouse serum at 50 mg/kg, sc administered as single dose; assay type: ADME, organism-based; set-up: dose 50 mg/kg, route subcutaneous; details: read-out: PB (converted); in short: as §1
[4] = AUC (0 to 8 hrs) in Staphylococcus aureus-infected BALB/c mouse epithelial lining fluid at 12.5 mg/kg, sc administered as single dose; assay type: ADME, organism-based; set-up: time < 8 hr, dose 12.5 mg/kg, route subcutaneous
In short: (§2)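 Infected neutropenic BALB/c mice received a single sc dose in saline. Normal-saline bronchoalveolar lavage was done at 0.25, 1, 4 and 8 h, six mice per time. HPLC drug levels in lavage were converted to epithelial lining fluid concentrations with the serum/BAL urea ratio. AUC0-8 was calculated by the trapezoidal rule, and ELF drug was taken as free drug.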

[5] = AUC (0 to 8 hrs) in Staphylococcus aureus-infected BALB/c mouse epithelial lining fluid at 25 mg/kg, sc administered as single dose; assay type: ADME, organism-based; set-up: time < 8 hr, dose 25 mg/kg, route subcutaneous; in short: as §2
[6] = AUC (0 to 8 hrs) in Staphylococcus aureus-infected BALB/c mouse epithelial lining fluid at 50 mg/kg, sc administered as single dose; assay type: ADME, organism-based; set-up: time < 8 hr, dose 50 mg/kg, route subcutaneous; in short: as §2
[7] = Ratio of fAUC (0 to 8 hrs) in epithelial lining fluid to plasma of Staphylococcus aureus-infected BALB/c mouse at 12.5 mg/kg, sc administered as single dose; assay type: ADME, organism-based; set-up: dose 12.5 mg/kg, route subcutaneous
In short: (§3)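 Neutropenic BALB/c mice (cyclophosphamide ip 250 and 100 mg/kg, 4 d and 1 d pre-inoculation) infected orally with S. aureus in 3% mucin. Single 0.2-ml sc dose in normal saline; six mice per time point. Serum sampled 0.25–8 h, BAL at 0.25, 1, 4, 8 h; HPLC; ELF by urea correction. Trapezoidal AUC0-8; serum corrected for ultrafiltration protein binding, BAL drug assumed free.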

[8] = Ratio of fAUC (0 to 8 hrs) in epithelial lining fluid to plasma of Staphylococcus aureus-infected BALB/c mouse at 25 mg/kg, sc administered as single dose; assay type: ADME, organism-based; set-up: dose 25 mg/kg, route subcutaneous; in short: as §3
[9] = Ratio of fAUC (0 to 8 hrs) in epithelial lining fluid to plasma of Staphylococcus aureus-infected BALB/c mouse at 50 mg/kg, sc administered as single dose; assay type: ADME, organism-based; set-up: dose 50 mg/kg, route subcutaneous; in short: as §3
[10] = Ratio of fAUC to MIC in methicillin-susceptible Staphylococcus aureus ATCC 29213-infected BALB/c mouse at 80% maximal effective concentration; assay type: functional
In short: (§4)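 Mice were neutropenic and infected by lung instillation with ATCC 29213, with the MIC set by CLSI broth microdilution in triplicate. Sc treatment started 6 h post-inoculation at 1.56–150 mg/kg/day, given as one, two or three doses. Lung CFU at 24 h were compared with 0-h controls. Change in log10 CFU was fitted against protein-binding-corrected fAUC/MIC with a sigmoid Emax model.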

[11] = Ratio of fAUC to MIC in community-acquired methicillin-resistant Staphylococcus aureus 144-infected BALB/c mouse at 80% maximal effective concentration; assay type: functional
In short: (§5)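 Neutropenic BALB/c mice (cyclophosphamide 250 and 100 mg/kg i.p., 4 and 1 days before infection) were infected by oral inhalation of 0.05 ml inoculum in 3% mucin under isoflurane. Subcutaneous tigecycline (1.56–150 mg/kg/day, single or 2–3 divided doses, saline vehicle) was started 6 h post-infection. At 24 h lungs were homogenized and plated; change in log10 CFU was taken versus 0-h controls.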

[12] = Ratio of fAUC to MIC in community-acquired methicillin-resistant Staphylococcus aureus 156-infected BALB/c mouse at 80% maximal effective concentration; assay type: functional; in short: as §5
[13] = Ratio of fAUC to MIC in community-acquired methicillin-resistant Staphylococcus aureus 147-infected BALB/c mouse at 80% maximal effective concentration; assay type: functional; in short: as §5
[14] = Ratio of fAUC to MIC in hospital-acquired methicillin-resistant Staphylococcus aureus 56-infected BALB/c mouse at 80% maximal effective concentration; assay type: functional; in short: as §5
[15] = Ratio of fAUC to MIC in hospital-acquired methicillin-resistant Staphylococcus aureus 152-infected BALB/c mouse at 80% maximal effective concentration; assay type: functional; in short: as §5
[16] = Ratio of fAUC to MIC in methicillin-susceptible Staphylococcus aureus ATCC 29213-infected BALB/c mouse at […] maximal effective concentration; assay type: functional; in short: as §4
[17] = Ratio of fAUC to MIC in community-acquired methicillin-resistant Staphylococcus aureus 144-infected BALB/c mouse at […] maximal effective concentration; assay type: functional; in short: as §5
[18] = Ratio of fAUC to MIC in community-acquired methicillin-resistant Staphylococcus aureus 156-infected BALB/c mouse at […] maximal effective concentration; assay type: functional; in short: as §5
[19] = Ratio of fAUC to MIC in community-acquired methicillin-resistant Staphylococcus aureus 147-infected BALB/c mouse at […] maximal effective concentration; assay type: functional; in short: as §5
[20] = Ratio of fAUC to MIC in hospital-acquired methicillin-resistant Staphylococcus aureus 56-infected BALB/c mouse at […] maximal effective concentration; assay type: functional; in short: as §5
[21] = Ratio of fAUC to MIC in hospital-acquired methicillin-resistant Staphylococcus aureus 152-infected BALB/c mouse at […] maximal effective concentration; assay type: functional; in short: as §5
[22] = Ratio of fAUC to MIC in methicillin-susceptible Staphylococcus aureus ATCC 29213-infected BALB/c mouse at bacteriostatic concentration; assay type: functional; in short: as §4
[23] = Ratio of fAUC to MIC in community-acquired methicillin-resistant Staphylococcus aureus 144-infected BALB/c mouse at bacteriostatic concentration; assay type: functional; in short: as §5
[24] = Ratio of fAUC to MIC in community-acquired methicillin-resistant Staphylococcus aureus 156-infected BALB/c mouse at bacteriostatic concentration; assay type: functional; in short: as §5
[25] = Ratio of fAUC to MIC in community-acquired methicillin-resistant Staphylococcus aureus 147-infected BALB/c mouse at bacteriostatic concentration; assay type: functional; in short: as §5
[26] = Ratio of fAUC to MIC in hospital-acquired methicillin-resistant Staphylococcus aureus 56-infected BALB/c mouse at bacteriostatic concentration; assay type: functional; in short: as §5
[27] = Ratio of fAUC to MIC in hospital-acquired methicillin-resistant Staphylococcus aureus 152-infected BALB/c mouse at bacteriostatic concentration; assay type: functional
In short: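 Neutropenic BALB/c mice (cyclophosphamide ip 250 and 100 mg/kg, 4 days and 1 day pre-inoculation), isoflurane-anaesthetised, inoculated via the mouth with 0.05 ml of 3.0 × 10^8 CFU/ml in 3% mucin. SC tigecycline in saline, 1.56–150 mg/kg/day single or 2–3 divided doses from 6 h. Whole-lung CFU at 24 h versus 0-h controls; sigmoid Emax fit of Δlog10 CFU against fAUC/MIC gives stasis value.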

With `CN(C)c1cc(NC(=O)CNC(C)(C)C)c(O)c2c1C[C@H]1C[C@H]3[C@H](N(C)C)C(O)=C(C(N)=O)C(=O)[C@@]3(O)C(O)=C1C2=O` [TIGECYCLINE] the fraction unbound [1] was 0.128, the fraction unbound [2] was 0.063 and the fraction unbound [3] was 0.041. The AUC(0-t) at 8 h [4] was 11000 ng·h/mL, the AUC(0-t) at 8 h [5] was 20400 ng·h/mL and the AUC(0-t) at 8 h [6] was 41900 ng·h/mL. It also gave a Kp uu [7] of 7.02, a Kp uu [8] of 15.1 and a Kp uu [9] of 23.9. For the same compound, the fAUC/MIC [10] was 2.68, the fAUC/MIC [11] was 2.64 and the fAUC/MIC [12] was 5.22. For the same compound, the fAUC/MIC [13] was 3.12, the fAUC/MIC [14] was 2.11 and the fAUC/MIC [15] was 2.48. For the same compound, the fAUC/MIC [16] was 2.33, the fAUC/MIC [17] was 2.29 and the fAUC/MIC [18] was 3.91. For the same compound, the fAUC/MIC [19] was 0.69, the fAUC/MIC [20] was 0.38 and the fAUC/MIC [21] was 1.43. The fAUC/MIC [22] was 2.38, the fAUC/MIC [23] was 2.17 and the fAUC/MIC [24] was 4.18. It also gave a fAUC/MIC [25] of 0.41, a fAUC/MIC [26] of 0.43 and a fAUC/MIC [27] of 1.51.
